Laboratory results as given in ChEMBL document CHEMBL1126068, “Renin inhibitors containing C-termini derived from mercaptoheterocycles” (J Med Chem, 1992).

Columns and labels:
Renin = molecular target: T1, Renin (Homo sapiens, UniProt P00797); experiment: The compound was tested in vitro for inhibition of human plasma renin.; type: cell-free
T1 sequence (P00797 whole entry): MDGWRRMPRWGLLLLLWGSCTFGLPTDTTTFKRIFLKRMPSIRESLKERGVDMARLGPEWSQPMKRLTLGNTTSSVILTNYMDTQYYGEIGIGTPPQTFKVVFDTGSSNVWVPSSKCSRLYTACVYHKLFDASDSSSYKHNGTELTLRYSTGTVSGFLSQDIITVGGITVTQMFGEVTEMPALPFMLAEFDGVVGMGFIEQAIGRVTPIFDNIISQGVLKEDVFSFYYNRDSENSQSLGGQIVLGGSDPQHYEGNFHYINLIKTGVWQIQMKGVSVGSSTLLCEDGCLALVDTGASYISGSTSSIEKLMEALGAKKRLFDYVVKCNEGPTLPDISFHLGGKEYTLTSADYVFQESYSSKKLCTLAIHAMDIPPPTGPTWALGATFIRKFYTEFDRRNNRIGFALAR
Summary of the method: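 Lyophilized human plasma was reconstituted in distilled water on the assay day. Angiotensin I was measured by radioimmunoassay (commercial kit) at pH 7.4 in phosphate buffer, 37 °C, with PMSF to block angiotensinases. Inhibitors came from a 1 mM DMF stock serially diluted to 3–5 concentrations, run in duplicate and averaged. IC50 was calculated by linear regression.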

[1] = Peak change in heart rate (average) at the dose of 0.44 mg/kg administered through intravenously in Rhesus monkeys.; type: functional, Cercopithecidae; conditions: route intravenous
Summary of the method: (§1)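 Conscious male and female rhesus monkeys kept on a low-sodium diet, given furosemide the evening before, and fasted 18 h before and during the study. MAP was read directly and blood drawn for PRA through chronic arterial access ports. Compound was given IV via venous catheter in 0.05% acetic acid/5% dextrose/H2O, 20 min after a vehicle control. Time courses were plotted and peak changes taken; N = 2.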

[2] = Inhibition of plasma renin determined at Peak change in mean arterial pressure at the dose of 0.44 mg/kg administered through intravenously in Rhesus monkeys.; type: functional; conditions: Cercopithecidae, route intravenous; summary of the method: as §1
[3] = Peak change in mean arterial pressure (average) at the dose of 0.44 mg/kg administered through intravenously in Rhesus monkeys.; type: functional, Cercopithecidae, Artery; conditions: route intravenous; summary of the method: as §1
[4] = Inhibition of plasma renin determined at Peak change in mean arterial pressure at the dose of 0.42 mg/kg administered through intravenously in Rhesus monkeys.; type: functional; conditions: Cercopithecidae, route intravenous; summary of the method: as §1
[5] = Peak change in mean arterial pressure (average) at the dose of 0.42 mg/kg administered through intravenously in Rhesus monkeys.; type: functional, Cercopithecidae, Artery; conditions: route intravenous; summary of the method: as §1
[6] = Peak change in heart rate (average) at the dose of 0.42 mg/kg administered through intravenously in Rhesus monkeys.; type: functional, Cercopithecidae; conditions: route intravenous; summary of the method: as §1
[7] = Inhibition of plasma renin determined at Peak change in mean arterial pressure at the dose of 0.39 mg/kg administered through intravenously in Rhesus monkeys.; type: functional; conditions: Cercopithecidae, route intravenous; summary of the method: as §1
[8] = Peak change in heart rate (average) at the dose of 0.39 mg/kg administered through intravenously in Rhesus monkeys.; type: functional, Cercopithecidae; conditions: route intravenous; summary of the method: as §1
[9] = Peak change in mean arterial pressure (average) at the dose of 0.39 mg/kg administered through intravenously in Rhesus monkeys.; type: functional, Cercopithecidae, Artery; conditions: route intravenous; summary of the method: as §1
[10] = Peak change in heart rate (average) at the dose of 1.19 mg/kg administered through intravenously in Rhesus monkeys.; type: functional, Cercopithecidae; conditions: route intravenous; summary of the method: as §1
[11] = Peak change in mean arterial pressure (average) at the dose of 1.19 mg/kg administered through intravenously in Rhesus monkeys.; type: functional, Cercopithecidae, Artery; conditions: route intravenous; summary of the method: as §1
[12] = Inhibition of plasma renin determined at Peak change in mean arterial pressure at the dose of 1.19 mg/kg administered through intravenously in Rhesus monkeys.; type: functional; conditions: Cercopithecidae, route intravenous; summary of the method: as §1
[13] = Peak change in heart rate (average) at the dose of 0.34 mg/kg administered through intravenously in Rhesus monkeys.; type: functional, Cercopithecidae; conditions: route intravenous; summary of the method: as §1
[14] = Peak change in mean arterial pressure (average) at the dose of 0.34 mg/kg administered through intravenously in Rhesus monkeys.; type: functional, Cercopithecidae, Artery; conditions: route intravenous; summary of the method: as §1
[15] = Inhibition of plasma renin determined at Peak change in mean arterial pressure at the dose of 0.34 mg/kg administered through intravenously in Rhesus monkeys.; type: functional; conditions: Cercopithecidae, route intravenous; summary of the method: as §1
[16] = Inhibition of plasma renin determined at Peak change in mean arterial pressure at the dose of 0.88 mg/kg administered through intravenously in Rhesus monkeys.; type: functional; conditions: Cercopithecidae, route intravenous; summary of the method: as §1
[17] = Peak change in heart rate (average) at the dose of 0.88 mg/kg administered through intravenously in Rhesus monkeys.; type: functional, Cercopithecidae; conditions: route intravenous; summary of the method: as §1
[18] = Peak change in mean arterial pressure (average) at the dose of 0.88 mg/kg administered through intravenously in Rhesus monkeys.; type: functional, Cercopithecidae, Artery; conditions: route intravenous; summary of the method: as §1
[19] = Peak change in heart rate (average) at the dose of 0.40 mg/kg administered through intravenously in Rhesus monkeys.; type: functional, Cercopithecidae; conditions: dose 0.4 mg/kg; route intravenous; summary of the method: as §1
[20] = Peak change in mean arterial pressure (average) at the dose of 0.40 mg/kg administered through intravenously in Rhesus monkeys.; type: functional, Cercopithecidae, Artery; conditions: dose 0.4 mg/kg; route intravenous; summary of the method: as §1
[21] = Inhibition of plasma renin determined at Peak change in mean arterial pressure at the dose of 0.40 mg/kg administered through intravenously in Rhesus monkeys.; type: functional; conditions: Cercopithecidae, route intravenous; summary of the method: as §1
[22] = Inhibition of plasma renin determined at Peak change in mean arterial pressure at the dose of 0.35 mg/kg administered through intravenously in Rhesus monkeys.; type: functional; conditions: Cercopithecidae, route intravenous; summary of the method: as §1
[23] = Peak change in heart rate (average) at the dose of 0.35 mg/kg administered through intravenously in Rhesus monkeys.; type: functional, Cercopithecidae; conditions: route intravenous; summary of the method: as §1
[24] = Peak change in mean arterial pressure (average) at the dose of 0.35 mg/kg administered through intravenously in Rhesus monkeys.; type: functional, Cercopithecidae, Artery; conditions: route intravenous; summary of the method: as §1

SMILES | IC50 (Renin) | other results
CCOC(=O)Cn1nnnc1SC[C@H](O)[C@H](CC1CCCCC1)NC(=O)[C@H](Cc1cnc[nH]1)NC(=O)[C@H](Cc1ccccc1)NC(=O)OC(C)(C)C | 207 nM | 
CC(C)(C)OC(=O)N[C@@H](Cc1ccccc1)C(=O)N[C@@H](Cc1c[nH]cn1)C(=O)N[C@@H](CC1CCCCC1)[C@@H](O)CSc1nnc(Nc2ccccc2)s1 | 3310 nM | 
CC(C)(C)OC(=O)N[C@@H](Cc1ccccc1)C(=O)N[C@@H](Cc1c[nH]cn1)C(=O)N[C@@H](CC1CCCCC1)[C@@H](O)CSc1nnc(C(F)(F)F)n1CCc1ccncc1 | 41 nM | Peak deltaHR [1]: -1 beats min-1; inhibition in vivo at 0.44 mg/kg [2]: 93%; Peak deltaMAP [3]: -10 mmHg
CC(C)(C)OC(=O)N[C@@H](Cc1ccccc1)C(=O)N[C@@H](Cc1cnc[nH]1)C(=O)N[C@@H](CC1CCCCC1)[C@@H](O)CSc1ccccn1 | 198 nM | 
CN(C)CCNC(=O)Cn1nnnc1SC[C@H](O)[C@H](CC1CCCCC1)NC(=O)[C@H](Cc1c[nH]cn1)NC(=O)[C@H](Cc1ccccc1)NC(=O)OC(C)(C)C | 1290 nM | 
CC(C)(C)OC(=O)N[C@@H](Cc1ccccc1)C(=O)N[C@@H](Cc1c[nH]cn1)C(=O)N[C@@H](CC1CCCCC1)[C@@H](O)CSc1nnnn1CCN1CCOCC1 | 39 nM | inhibition in vivo at 0.42 mg/kg [4]: 90%; Peak deltaMAP [5]: -10.5 mmHg; Peak deltaHR [6]: -8 beats min-1
Cn1c(SC[C@H](O)[C@H](CC2CCCCC2)NC(=O)[C@H](Cc2c[nH]cn2)NC(=O)[C@H](Cc2ccccc2)NC(=O)OC(C)(C)C)nnc1C(F)(F)F | 39 nM | inhibition in vivo at 0.39 mg/kg [7]: 85%; Peak deltaHR [8]: -5 beats min-1; Peak deltaMAP [9]: -11 mmHg
CC(C)(C)OC(=O)N[C@@H](Cc1ccccc1)C(=O)N[C@@H](Cc1cnc[nH]1)C(=O)N[C@@H](CC1CCCCC1)[C@@H](O)CSc1nnnn1CC(N)=O | 448 nM | 
CC(C)(C)OC(=O)N[C@@H](Cc1ccccc1)C(=O)N[C@@H](Cc1c[nH]cn1)C(=O)N[C@@H](CC1CCCCC1)[C@@H](O)CSC1CCCCC1 | 289 nM | 
CN1CCN(C(=O)Cn2nnnc2SC[C@H](O)[C@H](CC2CCCCC2)NC(=O)[C@H](Cc2c[nH]cn2)NC(=O)[C@H](Cc2ccccc2)NC(=O)OC(C)(C)C)CC1 | 359 nM | 
Cn1ccnc1SC[C@H](O)[C@H](CC1CCCCC1)NC(=O)[C@H](Cc1c[nH]cn1)NC(=O)[C@H](Cc1ccccc1)NC(=O)OC(C)(C)C | 124 nM | Peak deltaHR [10]: -3 beats min-1; Peak deltaMAP [11]: -8.5 mmHg; inhibition in vivo at 1.19 mg/kg [12]: 75%
CC(C)(C)OC(=O)N[C@@H](Cc1ccccc1)C(=O)N[C@@H](Cc1c[nH]cn1)C(=O)N[C@@H](CC1CCCCC1)[C@@H](O)CSc1nnnn1CCc1ccncc1 | 31 nM | Peak deltaHR [13]: 1 beats min-1; Peak deltaMAP [14]: -22 mmHg; inhibition in vivo at 0.34 mg/kg [15]: 95%
C[n+]1ccc(CCn2nnnc2SC[C@H](O)[C@H](CC2CCCCC2)NC(=O)[C@H](Cc2c[nH]cn2)NC(=O)[C@H](Cc2ccccc2)NC(=O)OC(C)(C)C)cc1 | 678 nM | 
Cn1nc(C(F)(F)F)nc1SC[C@H](O)[C@H](CC1CCCCC1)NC(=O)[C@H](Cc1c[nH]cn1)NC(=O)[C@H](Cc1ccccc1)NC(=O)OC(C)(C)C | 392 nM | 
CC(C)(C)OC(=O)N[C@@H](Cc1ccccc1)C(=O)N[C@@H](Cc1c[nH]cn1)C(=O)N[C@@H](CC1CCCCC1)[C@@H](O)CSc1ncc2ccccn12 | 708 nM | 
C=CCn1c(SC[C@H](O)[C@H](CC2CCCCC2)NC(=O)[C@H](Cc2c[nH]cn2)NC(=O)[C@H](Cc2ccccc2)NC(=O)OC(C)(C)C)nnc1C(F)(F)F | 206 nM | 
CN(C)CCn1nnnc1SC[C@H](O)[C@H](CC1CCCCC1)NC(=O)[C@H](Cc1cnc[nH]1)NC(=O)[C@H](Cc1ccccc1)NC(=O)OC(C)(C)C | 145 nM | 
Cn1cnnc1SC[C@H](O)[C@H](CC1CCCCC1)NC(=O)[C@H](Cc1c[nH]cn1)NC(=O)[C@H](Cc1ccccc1)NC(=O)OC(C)(C)C | 81 nM | inhibition in vivo at 0.88 mg/kg [16]: 90%; Peak deltaHR [17]: 17 beats min-1; Peak deltaMAP [18]: -9 mmHg
CC(C)(C)OC(=O)N[C@@H](Cc1ccccc1)C(=O)N[C@@H](Cc1c[nH]cn1)C(=O)N[C@@H](CC1CCCCC1)[C@@H](O)CSc1nnnn1CCc1ccc(O)cc1 | 33 nM | 
CC(C)(C)OC(=O)N[C@@H](Cc1ccccc1)C(=O)N[C@@H](Cc1c[nH]cn1)C(=O)N[C@@H](CC1CCCCC1)[C@@H](O)CS(=O)(=O)c1nnnn1CCc1cc[n+]([O-])cc1 | 37 nM | Peak deltaHR [19]: 23 beats min-1; Peak deltaMAP [20]: -12 mmHg; inhibition in vivo at 0.4 mg/kg [21]: 98%
Cn1nnnc1SC[C@H](O)[C@H](CC1CCCCC1)NC(=O)[C@H](Cc1c[nH]cn1)NC(=O)[C@H](Cc1ccccc1)NC(=O)OC(C)(C)C | 32 nM | inhibition in vivo at 0.35 mg/kg [22]: 89%; Peak deltaHR [23]: -5 beats min-1; Peak deltaMAP [24]: -9 mmHg
CC(C)(C)OC(=O)N[C@@H](Cc1ccccc1)C(=O)N[C@@H](Cc1cnc[nH]1)C(=O)N[C@@H](CC1CCCCC1)[C@@H](O)CSc1nnnn1CC(=O)O | 396 nM | 
Cc1ccnc(SC[C@H](O)[C@H](CC2CCCCC2)NC(=O)[C@H](Cc2cnc[nH]2)NC(=O)[C@H](Cc2ccccc2)NC(=O)OC(C)(C)C)n1 | 240 nM | 
CC(C)(C)OC(=O)N[C@@H](Cc1ccccc1)C(=O)N[C@@H](Cc1cnc[nH]1)C(=O)N[C@@H](CC1CCCCC1)[C@@H](O)CSc1nnnn1CC(=O)NCCN1CCOCC1 | 314 nM | 
